Tests used:
[1] = Cytotoxicity against human KB-3-1 cells after 72 hrs by MTT assay; format: functional, cell-based; details: KB 3-1, 72 h
In short: (§1)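 Grown in DMEM with 10% FBS. MTT assay: 4000 cells/well, 24 h settling, serial dilutions of drug, 72 h at 37 °C in 5% CO2. MTT in IMDM 4 h, then acidified ethanol 15 min, A570 with 690 nm background. Three experiments in triplicate. KB-V1-R comes from KB-V1 grown long-term drug-free.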

[2] = Cytotoxicity against vinblastine-selected human KBV1 cells after 72 hrs by MTT assay; format: functional, cell-based; details: KB-V1, 72 h
In short: as §1, with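 “background. IC50 is the concentration reducing absorbance to 50% of untreated control.” for “background.”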

[3] = Selectivity ratio of IC50 for human KB-3-1 cells to IC50 for human KBV1 cells selected at 1 ug/mL vinblastine; format: functional
In short: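 Selectivity ratio: IC50 in the parental or empty-vector cells divided by IC50 in the P-gp-expressing cells (KB-V1, or ABCB1-transfected LLC-PK1). MTT assay: 4000 cells/well established for 24 h, then 72 h exposure to serially diluted drug at 37 °C, 5% CO2. MTT for 4 h, acidified ethanol lysis, A570 corrected at A690. IC50 is the concentration giving 50% of untreated absorbance, from at least three experiments.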

OVCAR-8 = assay: Cytotoxicity against human OVCAR8 cells after 72 hrs by MTT assay; format: functional, cell-based; details: OVCAR-8, 72 h
In short: (§2)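 Lines grown in RPMI with 10% FBS and 2 mM L-glutamine. MTT assay: 4000 cells/well attached 24 h before serially diluted drug, then 72 h exposure at 37 °C, 5% CO2. MTT in IMDM 4 h, lysis in acidified ethanol 15 min, absorbance 570 nm minus 690 nm. IC50 is the concentration halving untreated absorbance. Three independent experiments, each in triplicate.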

NCI/ADR-RES = assay: Cytotoxicity against adriamycin-selected human NCI/ADR-RES cells after 72 hrs by MTT assay; format: functional, cell-based; in short: as §2
HEK293 [4] = assay: Cytotoxicity against human HEK293 cells after 72 hrs by MTT assay; format: functional, cell-based; details: HEK293, 72 h
In short: as §1, with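 “background. IC50 is the concentration reducing absorbance to 50% of untreated control.” for “background.”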

HEK293 [5] = assay: Cytotoxicity against human HEK293 cells transfected with plasmid expressing MDR1 after 72 hrs by MTT assay; format: functional, cell-based; details: HEK293, 72 h
In short: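 ABCB1-transfected HEK293 grown in DMEM with 10% FBS and 1 mg/mL G418. MTT assay: 4000 cells/well for 24 h, serial drug dilutions, 72 h at 37 °C, 5% CO2. MTT 4 h, acidified ethanol lysis, A570 corrected at 690 nm. IC50 at 50% of untreated absorbance. Three experiments in triplicate.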

[6] = Cytotoxicity against doxorubicin-selected human ZR-75B cells after 72 hrs by MTT assay; format: functional, cell-based; in short: as §2
NIH3T3 [7] = assay: Cytotoxicity against mouse NIH/3T3 cells after 72 hrs by MTT assay; format: cell-based; details: NIH3T3, 72 h
In short: as §1, with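 “background. IC50 is the concentration reducing absorbance to 50% of untreated control.” for “background.”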

NIH3T3 [8] = assay: Cytotoxicity against mouse NIH/3T3 cells selected at 30 ug/ml vincristine after 72 hrs by MTT assay; format: functional, cell-based; details: NIH3T3, 72 h, in the assay text read “30 ng/ml” for “30 ug/ml”
In short: as §1, with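 “background. IC50 is the concentration reducing absorbance to 50% of untreated control.” for “background.”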

NIH3T3 [9] = assay: Cytotoxicity against mouse NIH/3T3 cells transfected with wild type p-glycoprotein ABCB1 selected at 600 ug/ml vincristine after 72 hrs by MTT assay; format: functional, cell-based; details: NIH3T3, 72 h, in the assay text read “600 ng/ml” for “600 ug/ml”
In short: as §1, with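 “background. IC50 is the concentration reducing absorbance to 50% of untreated control.” for “background.”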

NIH3T3 [10] = assay: Cytotoxicity against 2.4 ug/mL vincristine selected mouse NIH/3T3 cells transfected with P-gp Ser to Asp phosphorylation mutant after 72 hrs by MTT assay; format: functional, cell-based; details: NIH3T3, 72 h
In short: as §1, with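 “background. IC50 is the concentration reducing absorbance to 50% of untreated control.” for “background.”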

NIH3T3 [11] = assay: Cytotoxicity against mouse NIH/3T3 cells transfected with wild-type P-gp G185 after 72 hrs by MTT assay; format: functional, cell-based; details: NIH3T3, 72 h
In short: as §1, with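 “background. IC50 is the concentration reducing absorbance to 50% of untreated control.” for “background.”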

NIH3T3 [12] = assay: Cytotoxicity against mouse NIH/3T3 cells selected at 1 ug/mL colchicine after 72 hrs by MTT assay; format: functional, cell-based; details: NIH3T3, 72 h
In short: as §1, with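 “background. IC50 is the concentration reducing absorbance to 50% of untreated control.” for “background.”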

[13] = Cytotoxicity against human Ew36 cells after 72 hrs by MTT assay; format: functional, cell-based; details: Ew36, 72 h; in short: as §2
[14] = Cytotoxicity against human Ew36 cells selected at 120 ng/mL vincristine after 72 hrs by MTT assay; format: functional, cell-based; details: Ew36, 72 h; in short: as §2
[15] = Cytotoxicity against human MES-SA cells after 72 hrs by MTT assay; format: functional, cell-based
In short: (§3)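 MES-SA and MES-SA/Dx5 lines kept in McCoy's 5A with 10% FBS. MTT assay: seeded at 4000 cells/well for 24 h, serial drug dilutions, 72 h at 37 °C and 5% CO2. MTT 4 h, acidified ethanol lysis, A570 corrected at 690 nm. IC50 is 50% absorbance versus untreated wells. Three separate experiments in triplicate.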

[16] = Cytotoxicity against adriamycin-selected human MES-SA cells after 72 hrs by MTT assay; format: functional, cell-based; in short: as §3
SW-620 [17] = assay: Cytotoxicity against human SW620 cells after 72 hrs by MTT assay; format: functional, cell-based; details: SW-620, 72 h; in short: as §2
SW-620 [18] = assay: Cytotoxicity against human SW620 cells selected at 20 ng/mL adriamycin after 72 hrs by MTT assay; format: functional, cell-based; details: SW-620, 72 h; in short: as §2
LLC-PK1 [19] = assay: Cytotoxicity against pig LLC-PK1 cells transfected with empty vector after 72 hrs by MTT assay; format: cell-based; details: Sus scrofa, LLC-PK1, 72 h
In short: (§4)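 LLC-PK1 empty-vector lines grown in M199 with 10% FBS; transfected lines also in 0.5 mg/mL G418. MTT assay: 4000 cells/well for 24 h, then serially diluted drug for 72 h at 37 °C, 5% CO2. MTT 4 h, acidified ethanol, A570 minus 690 nm. IC50 is 50% of untreated absorbance. Triplicate wells, three experiments.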

LLC-PK1 [20] = assay: Cytotoxicity against pig LLC-PK1 cells after 72 hrs by MTT assay; format: cell-based; details: Sus scrofa, LLC-PK1, 72 h; in short: as §4
CHO [21] = assay: Cytotoxicity against CHO cells after 72 hrs by MTT assay; format: cell-based; details: Cricetulus griseus
In short: (§5)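 CHO and colchicine-selected C5 cells kept in AlphaMEM with 10% FBS. MTT assay: 4000 cells/well settled 24 h, then serially diluted drug added. Incubated 72 h at 37 °C, 5% CO2. MTT in IMDM for 4 h, then acidified ethanol lysis for 15 min. Read A570, background-corrected at 690 nm. IC50 is the concentration giving 50% of untreated absorbance. Three experiments, each in triplicate.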

CHO [22] = assay: Cytotoxicity against CHO cells selected at 1 ug/mL colchicine after 72 hrs by MTT assay; format: functional, cell-based; details: Cricetulus griseus; in short: as §5

## O=C1Nc2ccccc2/C1=N/NC(=S)Nc1cc(F)c(F)c(F)c1
[1]
  IC50: 4.41 µM
[2]
  IC50: 2.15 µM
[3]
  Ratio IC50: 2.1

## O=C1Nc2ccccc2/C1=N/NC(=S)Nc1ccccc1Cl
[1]
  IC50: 2.22 µM
[2]
  IC50: 1.17 µM
[3]
  Ratio IC50: 1.9

## O=C1Nc2ccccc2/C1=N/NC(=S)Nc1cccc(Cl)c1
[1]
  IC50: 1.87 µM
[2]
  IC50: 0.64 µM
[3]
  Ratio IC50: 2.9

## COc1cccc2c1C(=O)c1c(O)c3c(c(O)c1C2=O)C[C@@](O)(C(=O)CO)C[C@@H]3O[C@H]1C[C@H](N)[C@H](O)[C@H](C)O1 [DOXORUBICIN]
[2]
  IC50: 4.7 µM
OVCAR-8
  IC50: 0.14 µM
NCI/ADR-RES
  IC50: 9.3 µM
HEK293 [4]
  IC50: 0.01 µM
HEK293 [5]
  IC50: 0.42 µM
[6]
  IC50: 2.02 µM
NIH3T3 [7]
  IC50: 0.05 µM
NIH3T3 [8]
  IC50: 0.08 µM
NIH3T3 [9]
  IC50: 0.69 µM
NIH3T3 [10]
  IC50: 17.5 µM
NIH3T3 [11]
  IC50: 0.38 µM
NIH3T3 [12]
  IC50: 1.58 µM
[13]
  IC50: 0.01 µM
[14]
  IC50: 0.24 µM
[15]
  IC50: 0.03 µM
[16]
  IC50: 0.87 µM
SW-620 [17]
  IC50: 0.01 µM
SW-620 [18]
  IC50: 0.24 µM
LLC-PK1 [19]
  IC50: 0.2 µM
LLC-PK1 [20]
  IC50: 19.7 µM
CHO [21]
  IC50: 0.08 µM
CHO [22]
  IC50: 9.7 µM

## O=C1Nc2ccccc2/C1=N/NC(=S)Nc1ccccc1
[1]
  IC50: 3.53 µM
[2]
  IC50: 1.47 µM
[3]
  Ratio IC50: 2.4

## O=C1Nc2ccccc2/C1=N/NC(=S)Nc1ccc(Cl)cc1
[1]
  IC50: 13.4 µM
[2]
  IC50: 4.99 µM
[3]
  Ratio IC50: 2.7

## COc1ccccc1NC(=S)N/N=C1\C(=O)Nc2ccccc21
[1]
  IC50: 4.96 µM
[2]
  IC50: 2.69 µM
[3]
  Ratio IC50: 1.8

## CCCCNC(=S)N/N=C1\C(=O)Nc2ccccc21
[1]
  IC50: 10.9 µM
[2]
  IC50: 5.69 µM
[3]
  Ratio IC50: 1.9

From ChEMBL document CHEMBL1914305, “Synthesis and structure-activity evaluation of isatin-β-thiosemicarbazones with improved selective activity toward multidrug-resistant cells expressing P-glycoprotein” (J Med Chem, 2011)
